Test results published in ChEMBL document CHEMBL1944532, “Synthesis and evaluation of anticancer activity of some novel 6-aryl-2-(p-sulfamylphenyl)-pyridazin-3(2H)-ones” (Eur J Med Chem, 2012).
Calls of active or inactive are those of the source. The rule behind the calls is not given here.

How the values were obtained:
[1] = tested on: NCI/ADR-RES; experiment: Cytotoxicity against human NCI/ADR-RES cells assessed as cell growth at 10 uM after 48 hrs by SRB assay; format: functional; conditions: read-out: Activity
Procedure, shortened: (§1)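 NCI primary single-dose screen at 10^-5 M against the full panel of about 60 human tumor cell lines. Cells were in RPMI-1640 with 5% fetal calf serum and 2 mM L-glutamine and preincubated 24 h. Compound was given in DMSO with 48 h exposure. Growth was estimated by sulforhodamine B protein assay.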

[2] = tested on: UACC-257; experiment: Cytotoxicity against human UACC257 cells after 48 hrs by SRB assay; format: functional; conditions: UACC-257, 48 h
Procedure, shortened: (§2)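 NCI 60-cell-line five-dose screen. Cells were grown in 1640 medium with 5% fetal calf serum and 2 mM L-glutamine, with inoculum density set by cell line, and pre-incubated 24 h. Compound in DMSO was added at 10^-4 to 10^-8 M (10-fold steps) with 48 h continuous exposure. Growth was read by SRB protein assay, and GI50, TGI and LC50 were derived from dose-response.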

[3] = tested on: NCI-H522; experiment: Cytotoxicity against human NCI-H522 cells assessed as cell growth at 10 uM after 48 hrs by SRB assay; format: functional; conditions: NCI-H522, 48 h, read-out: Activity; procedure, shortened: as §1
[4] = tested on: UACC-257; experiment: Cytotoxicity against human UACC257 cells assessed as cell growth at 10 uM after 48 hrs by SRB assay; format: functional; conditions: UACC-257, 48 h, read-out: Activity
Procedure, shortened: (§3)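 NCI primary one-dose screen at 10^-5 M against the full panel of about 60 human tumour cell lines, run to the NCI Drug Evaluation Branch protocol.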

[5] = tested on: MDA-MB-435; experiment: Cytotoxicity against human MDA-MB-435 cells after 48 hrs by SRB assay; format: functional; conditions: MDA-MB-435, 48 h
Procedure, shortened: (§4)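 NCI five-dose screen on the ~60-line human tumor panel. Cells grown in RPMI-1640 with 5% fetal calf serum and 2 mM L-glutamine, seeded at line-dependent density and preincubated 24 h. Compound added from DMSO at 10-fold dilutions from 10^-4 to 10^-8 M, continuous exposure 48 h. Growth read by sulforhodamine B protein stain. GI50, TGI and LC50 derived per line.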

[6] = tested on: SK-OV-3; experiment: Cytotoxicity against human SKOV3 cells assessed as cell growth at 10 uM after 48 hrs by SRB assay; format: functional; conditions: SK-OV-3, 48 h, read-out: Activity; procedure, shortened: as §3
[7] = tested on: UO-31; experiment: Cytotoxicity against human UO31 cells assessed as cell growth at 10 uM after 48 hrs by SRB assay; format: functional; conditions: UO-31, 48 h, read-out: Activity; procedure, shortened: as §3
[8] = tested on: UO-31; experiment: Cytotoxicity against human UO31 cells after 48 hrs by SRB assay; format: functional; conditions: UO-31, 48 h; procedure, shortened: as §2
[9] = tested on: CCRF-CEM; experiment: Cytotoxicity against human CCRF-CEM cells assessed as cell growth at 10 uM after 48 hrs by SRB assay; format: functional; conditions: read-out: Activity
Procedure, shortened: (§5)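 NCI primary single-dose screen at 10^-5 M against the ~60 human tumour cell line panel. Cells grown in RPMI-1640 with 5% fetal calf serum and 2 mM L-glutamine and pre-incubated 24 h before compound addition. Compound added from DMSO solution with 48 h exposure. Growth read by sulforhodamine B protein staining.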

[10] = tested on: T47D; experiment: Cytotoxicity against human T47D cells assessed as cell growth at 10 uM after 48 hrs by SRB assay; format: functional; conditions: read-out: Activity; procedure, shortened: as §3
[11] = tested on: LOX IMVI; experiment: Antitumor activity against human LOXIMVI cells implanted in mouse dosed qd for 4 days by formazan dye-based hollow fiber assay; format: functional, organism-based
Procedure, shortened: (§6)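 Cells grown inside polyvinylidene fluoride hollow fibers; each line implanted into both intraperitoneal and subcutaneous compartments in mice. Compound given ip at two doses on a QD x 4 schedule. Fibers then recovered and viable cell mass measured by formazan dye conversion. Scored 2 per dose giving ≥50% reduction in viable cell mass (%T/C 50).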

[12] = tested on: Hs-578T; experiment: Cytotoxicity against human Hs578T cells assessed as cell growth at 10 uM after 48 hrs by SRB assay; format: functional; conditions: read-out: Activity; procedure, shortened: as §5
[13] = tested on: M14; experiment: Cytotoxicity against human M14 cells after 48 hrs by SRB assay; format: functional; conditions: M14, 48 h; procedure, shortened: as §4
[14] = tested on: RPMI-8226; experiment: Cytotoxicity against human RPMI8226 cells after 48 hrs by SRB assay; format: functional; conditions: RPMI-8226, 48 h; procedure, shortened: as §4
[15] = tested on: K562; experiment: Cytotoxicity against human K562 cells after 48 hrs by SRB assay; format: functional; conditions: K562, 48 h
Procedure, shortened: (§7)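 NCI ~60-line panel in RPMI-1640 with 5% fetal calf serum and 2 mM L-glutamine, pre-incubated 24 h. Compound in DMSO tested at five 10-fold concentrations (10^-4 to 10^-8 M) with 48 h continuous exposure. Growth measured by sulforhodamine B protein assay. GI50 (50% net growth inhibition), TGI (total inhibition) and LC50 (50% net cell death) derived from dose-response.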

[16] = tested on: ACHN; experiment: Cytotoxicity against human ACHN cells after 48 hrs by SRB assay; format: functional; procedure, shortened: as §7
[17] = tested on: RXF 393; experiment: Cytotoxicity against human RXF393 cells after 48 hrs by SRB assay; format: functional; conditions: RXF 393, 48 h; procedure, shortened: as §4
[18] = tested on: LOX IMVI; experiment: Cytotoxicity against human LOXIMVI cells after 48 hrs by SRB assay; format: functional; procedure, shortened: as §4
[19] = tested on: SF-295; experiment: Antitumor activity against human SF295 cells implanted in mouse dosed qd for 4 days by formazan dye-based hollow fiber assay; format: functional, organism-based; procedure, shortened: as §6
[20] = tested on: MOLT-4; experiment: Cytotoxicity against human MOLT4 cells after 48 hrs by SRB assay; format: functional; conditions: MOLT-4, 48 h; procedure, shortened: as §4
[21] = tested on: 786-0; experiment: Cytotoxicity against human 786-0 cells assessed as cell growth at 10 uM after 48 hrs by SRB assay; format: functional; conditions: 786-0, 48 h, read-out: Activity; procedure, shortened: as §5
[22] = tested on: MCF7; experiment: Cytotoxicity against human MCF7 cells after 48 hrs by SRB assay; format: functional; conditions: MCF7, 48 h; procedure, shortened: as §4
[23] = tested on: ACHN; experiment: Cytotoxicity against human ACHN cells assessed as cell growth at 10 uM after 48 hrs by SRB assay; format: functional; conditions: read-out: Activity; procedure, shortened: as §5
[24] = tested on: HL-60(TB); experiment: Cytotoxicity against human HL-60(TB) cells assessed as cell growth at 10 uM after 48 hrs by SRB assay; format: functional; conditions: HL-60, 48 h, read-out: Activity
Procedure, shortened: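 NCI primary one-dose screen at 10^-5 M against about 60 human tumor cell lines. Cells pre-incubated 24 h, then compound in DMSO added for 48 h. Cell growth read by sulforhodamine B protein assay.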

[25] = read-out: pLC50 (the source's name) (converted)

`CCc1ccc(-c2ccc(=O)n(-c3ccc(S(N)(=O)=O)cc3)n2)cc1` showed a growth at 10 µM [1] of 1%, an LC50 [2] greater than 100 µM and a GI50 ([2]; read-out: GI50) greater than 100 µM. The GI50 ([2]; read-out: pGI50 (converted)) was greater than 100 µM, the TGI ([2]; read-out: pTGI) was greater than 100 µM and the growth at 10 µM [3] was -33.6%. For the same molecule, the growth at 10 µM [4] was 22.3%, the LC50 [5] was greater than 100 µM and the GI50 ([5]; read-out: GI50) was 0.223 µM. It also gave a GI50 ([5]; read-out: pGI50 (converted)) of 0.224 µM, a TGI ([5]; read-out: pTGI (converted)) of 2.19 µM and a growth at 10 µM [6] of 49.5%. For the same molecule, the growth at 10 µM [7] was 38.4%, the LC50 [8] was greater than 100 µM and the GI50 ([8]; read-out: GI50) was greater than 100 µM. The GI50 ([8]; read-out: pGI50 (converted)) was greater than 100 µM, the TGI ([8]; read-out: pTGI) was greater than 100 µM and the growth at 10 µM [9] was 27.9%. The growth at 10 µM [10] was 33.4%, the Activity [11] was “inactive” and the growth at 10 µM [12] was 28.6%. The LC50 [13] was greater than 100 µM, the GI50 ([13]; read-out: GI50) was 0.335 µM and the GI50 ([13]; read-out: pGI50 (converted)) was 0.339 µM. The TGI ([13]; read-out: pTGI (converted)) was 4.9 µM, the LC50 [14] was greater than 100 µM and the GI50 ([14]; read-out: GI50) was 0.479 µM. The GI50 ([14]; read-out: pGI50 (converted)) was 0.479 µM, the TGI ([14]; read-out: pTGI (converted)) was 8.51 µM and the GI50 ([15]; read-out: GI50) was 0.257 µM. It also gave a GI50 ([15]; read-out: pGI50 (converted)) of 0.257 µM, a CC50 [15, 25] greater than 100 µM and a TGI ([15]; read-out: pTGI) greater than 100 µM. The GI50 [16] was 10.5 µM, the CC50 [16, 25] was greater than 100 µM and the TGI ([16]; read-out: pTGI) was greater than 100 µM. The LC50 [17] was greater than 100 µM, the GI50 ([17]; read-out: GI50) was 3.51 µM and the GI50 ([17]; read-out: pGI50 (converted)) was 3.55 µM. It also gave a TGI ([17]; read-out: pTGI (converted)) of 28.2 µM, an LC50 [18] greater than 100 µM and a GI50 ([18]; read-out: GI50) of 5.27 µM. For the same molecule, the GI50 ([18]; read-out: pGI50 (converted)) was 5.25 µM, the TGI ([18]; read-out: pTGI) was greater than 100 µM and the Activity [19] was “inactive”. It also gave an LC50 [20] greater than 100 µM, a GI50 ([20]; read-out: GI50) of 0.573 µM and a GI50 ([20]; read-out: pGI50 (converted)) of 0.575 µM. For the same molecule, the TGI ([20]; read-out: pTGI) was greater than 100 µM, the growth at 10 µM [21] was 50% and the LC50 [22] was greater than 100 µM. It also gave a GI50 ([22]; read-out: GI50) of 0.615 µM, a GI50 ([22]; read-out: pGI50 (converted)) of 0.617 µM and a TGI ([22]; read-out: pTGI (converted)) of 19.1 µM. The growth at 10 µM [23] was 60.3% and the growth at 10 µM [24] was -4.27%.
